Data from ChEMBL document CHEMBL1143645, “Structure-activity relationship study of novel necroptosis inhibitors” (Bioorg Med Chem Lett, 2005).

What was measured:
[1] = system: Jurkat; experiment: Effective concentration required for inhibition of necroptosis in FADD deficient Jurkat T cells treated with TNF-alpha; type: functional, cell-based; settings: Homo sapiens
Outline: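 FADD-deficient human Jurkat T cells given human TNFα 10 ng/mL plus rising concentrations of inhibitor for 24 h. Viability read by luminescent ATP-based assay and corrected for nonspecific toxicity. EC50 from nonlinear regression of sigmoid variable-slope dose–response curves, log inhibitor concentration versus viability.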

[2] = Area under curve concentration in male mouse after 8 hours of intravenous administration; type: ADME; design: time < 8 hr, route intravenous; settings: in vivo
Outline: (§1)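 CD-1 mice of each sex given a single intravenous dose of 1 mg/kg. Vehicle was 10% propylene glycol in normal saline, dosing solution 0.16 mg/mL. Plasma pharmacokinetics followed over 8 h to give AUC, Cmax, half-life, Vss and clearance.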

[3] = Area under curve concentration in female mouse after 8 hours of intravenous administration; type: ADME; design: time < 8 hr, route intravenous; settings: in vivo; outline: as §1
[4] = Maximum concentration in male mouse upon intravenous administration; type: ADME, organism-based; design: route intravenous; settings: in vivo; outline: as §1
[5] = Maximum concentration in female mouse upon intravenous administration; type: ADME, organism-based; design: route intravenous; settings: in vivo; outline: as §1
[6] = Brain concentration in male mouse after 30 min intravenous administration; type: ADME
Outline: (§2)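 Male CD-1 mice dosed intravenously at 1 mg/kg in 10% propylene glycol/normal saline (0.16 mg/mL). Brain and plasma concentrations measured at set post-injection times, and brain-to-plasma ratio calculated.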

[7] = Plasma concentration in male mouse after 30 min intravenous administration; type: ADME; outline: as §2
[8] = Plasma concentration in male mouse after 180 min intravenous administration; type: ADME; outline: as §2
[9] = Ratio between concentration in brain to that of plasma was determined n male mouse after 30 min intravenous administration; type: ADME; outline: as §2
[10] = Clearance value in male mouse upon intravenous administration; type: ADME, organism-based; settings: in vivo, read-out: CLs; outline: as §1
[11] = Clearance value in female mouse upon intravenous administration; type: ADME, organism-based; settings: in vivo, read-out: CLs; outline: as §1
[12] = Volume of distribution at steady state was determined in male mouse upon intravenous administration; type: ADME, organism-based; settings: in vivo; outline: as §1

Structure (SMILES)	EC50 [1] [nM]	other results
CN1C(=O)C(Cc2c[nH]c3c(F)cccc23)NC1=S (stereo unspecified)	260	
CN1C(=O)NC(Cc2c[nH]c3c(Cl)cc(Cl)cc23)C1=O (stereo unspecified)	> 10000	
CN1C(=O)N[C@H](Cc2c[nH]c3c(Cl)cccc23)C1=O	50	
CN1C(=O)OC(Cc2c[nH]c3c(Cl)cccc23)C1=O (stereo unspecified)	380	
CN1C(=O)C(Cc2c[nH]c3c(Cl)cccc23)N(C)C1=O (stereo unspecified)	> 10000	
Cc1[nH]c2ccccc2c1CC1NC(=O)N(C)C1=O (stereo unspecified)	> 10000	
CN1C(=O)NC(Cc2c[nH]c3cccc(Cl)c23)C1=O (stereo unspecified)	9200	
CN1C(=O)NC(Cc2c[nH]c3c(F)cccc23)C1=O (stereo unspecified)	590	
CN1C(=O)C(Cc2c[nH]c3ccccc23)NC1=S (stereo unspecified) [NECROSTATIN]	490	
CN1C(=O)NC(Cc2c[nH]c3cc(Cl)ccc23)C1=O (stereo unspecified)	5700	
CN1C(=O)NC(Cc2cn(C)c3c(Cl)cccc23)C1=O (stereo unspecified)	3800	
CN1C(=O)C(Cc2c[nH]c3c(Cl)cccc23)NC1=S (stereo unspecified)	180	
O=C1NC(Cc2c[nH]c3c(Cl)cccc23)CO1 (stereo unspecified)	> 10000	
COc1cccc2c(CC3NC(=O)N(C)C3=O)c[nH]c12 (stereo unspecified)	710	
CCCCOc1cccc2c(CC3NC(=O)N(C)C3=O)c[nH]c12 (stereo unspecified)	270	
CN1C(=O)NC(Cc2c[nH]c3ccccc23)C1=O (stereo unspecified)	1300	
O=C1NC(=S)NC1Cc1c[nH]c2ccccc12 (stereo unspecified)	> 10000	

Structure (SMILES)	EC50 [1] [nM]	other results
CC(C)N1C(=O)NC(Cc2c[nH]c3c(Cl)cccc23)C1=O (stereo unspecified)	> 10000	
COc1ccc2[nH]cc(CC3NC(=O)N(C)C3=O)c2c1 (stereo unspecified)	> 10000	
CN1C(=O)NC(Cc2c[nH]c3c(Cl)cccc23)C1=O (stereo unspecified)	210	AUC at 8 h [2]: 274 ng·h/mL; AUC at 8 h [3]: 165 ng·h/mL; Cmax [4]: 873 ng/mL; Cmax [5]: 573 ng/mL; concentration at 0.5 h [6]: 740 nM; concentration at 0.5 h [7]: 310 nM; concentration at 3 h [8]: 3 nM; Kp at 0.5 h [9]: 2.4; clearance [10]: 61 mL/min/kg; clearance [11]: 100 mL/min/kg; Vss [12]: 2500 mL/kg; Vd ([12]; male, read-out: Vss): 2.5 L/kg
O=C1NC(=O)C(Cc2c[nH]c3ccccc23)N1 (stereo unspecified)	> 10000	
Cc1cccc2c(CC3NC(=O)N(C)C3=O)c[nH]c12 (stereo unspecified)	330	
CN1CC(Cc2c[nH]c3c(Cl)cccc23)NC1=O (stereo unspecified)	> 10000	
CN1C(=O)C(Cc2cn(C)c3c(Cl)cccc23)NC1=S (stereo unspecified)	> 10000	
CN1C(=O)C(Cc2csc3ccccc23)NC1=S (stereo unspecified)	4800	
CCN1C(=O)N[C@@H](Cc2c[nH]c3c(Cl)cccc23)C1=O	180	
CN1C(=O)C(Cc2c[nH]c3cc(Cl)ccc23)NC1=S (stereo unspecified)	> 10000	
CN1C(=O)C(Cc2cn(C)c3ccccc23)NC1=S (stereo unspecified)	> 10000	
CN1C(=O)N[C@@H](Cc2c[nH]c3c(Cl)cccc23)C1=O	230	
CN1C(=O)NC(Cc2c[nH]c3c(OCc4ccccc4)cccc23)C1=O (stereo unspecified)	> 10000	
CCCCN1C(=O)NC(Cc2c[nH]c3c(Cl)cccc23)C1=O (stereo unspecified)	850	
CN1C(=O)C(Cc2c[nH]c3c(Br)cccc23)NC1=S (stereo unspecified)	160	
COc1cccc2c(CC3NC(=S)N(C)C3=O)c[nH]c12 (stereo unspecified)	630	
CN1C(=O)NC(Cc2csc3ccccc23)C1=O (stereo unspecified)	5600	
